# Only some compounds are listed: those with a hit (about 1.1% of all), similar ones and a draw of the others.
# core dimer inh: inhibitors of HCV core protein dimerization, primary screen, biochemical, TR-FRET, high-throughput; actives 0.33% (n = 300,000); inhibition, % at 5 µM; TR-FRET GST/Flag-core106 dimerization, 1536-well;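 active = inhibition above the mean of all tested compounds plus 3 SD, set per screening campaign, cut at about 45% in these data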
#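 Assay system: GST-tagged and Flag-tagged HCV core protein residues 1-106 / Times: compound-protein-antibody incubation 4 h at 22.5 °C / Signal: time-resolved FRET, ex 340 nm, em 617 and 671 nm / Evaluation: % inhibition based on acceptor/donor emission ratio / Benchmarks: wells lacking GST-core106 and wells with excess unlabelled core106 / Repeats: singlicate, one well per compound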
# NR2E3 ag-1: inhibitors of NR2E3-RetCOR corepressor binding, primary screen, NR2E3 agonist project, biochemical, TR-FRET, GST-NR2E3, biotin-RetCOR | 1536-well | actives 0.12% (n = 320,000) | Photoreceptor-specific nuclear receptor (Homo sapiens), Q9Y5X4 | AID 2300, 2010 | inhibition of corepressor binding, % at 4.78 µM;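 active = percent inhibition above the cutoff of mean plus 3 SD of all tested compounds, set per screening campaign, cut at about 20% in these data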;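 note: 0% = DMSO wells and 100% = biotin wells as full block of FRET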
#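 Test system: GST-NR2E3 and biotin-RetCOR proteins | Quantity: 1.35 nM GST-tagged NR2E3 final | Medium: Tris pH 7.5 | Also added: 7 nM biotin-RetCOR | Dosing: Compound at 4.8 µM, single dose | Timing: 5 h at 4 °C | Detection: Time-resolved FRET | Read-out basis: Percent inhibition | Benchmarks: Biotin wells as high control, 0.6% DMSO wells as low control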
# NR2E3 ag-2: NR2E3 agonists in two-hybrid cells, primary screen, cell-based, luminescence, CHO-S, Gal4-NCOR/VP16-NR2E3 | Photoreceptor-specific nuclear receptor (Homo sapiens), Q9Y5X4 | luciferase | inhibition of corepressor binding, % at 3.98 µM | actives 0.35% (n = 360,000) | AID 602229, 2012;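 active = inhibition above the mean of all tested compounds plus 3 SD, cut at about 70% in these data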;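 note: 0% = DMSO with NR2E3 transfected cells and 100% = cells lacking NR2E3 construct; higher means lower luciferase signal from less NR2E3 corepressor binding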
# DAGLB inhibitor: DAGLB lipase inhibitors, primary screen, biochemical, fluorescence, HTS | Diacylglycerol lipase-beta (Homo sapiens), Q8NCG7 | HEK293T DAGLB membrane lysate, EnzChek fluorogenic substrate | inhibition, % at 5.17 µM | actives 0.059% (n = 340,000) | AID 504411, 2011; in the data active = inhibition above about 34%;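 note: 0% = enzyme with vehicle and 100% = wells lacking enzyme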
# Target sequence (Q8NCG7 whole entry, looked up): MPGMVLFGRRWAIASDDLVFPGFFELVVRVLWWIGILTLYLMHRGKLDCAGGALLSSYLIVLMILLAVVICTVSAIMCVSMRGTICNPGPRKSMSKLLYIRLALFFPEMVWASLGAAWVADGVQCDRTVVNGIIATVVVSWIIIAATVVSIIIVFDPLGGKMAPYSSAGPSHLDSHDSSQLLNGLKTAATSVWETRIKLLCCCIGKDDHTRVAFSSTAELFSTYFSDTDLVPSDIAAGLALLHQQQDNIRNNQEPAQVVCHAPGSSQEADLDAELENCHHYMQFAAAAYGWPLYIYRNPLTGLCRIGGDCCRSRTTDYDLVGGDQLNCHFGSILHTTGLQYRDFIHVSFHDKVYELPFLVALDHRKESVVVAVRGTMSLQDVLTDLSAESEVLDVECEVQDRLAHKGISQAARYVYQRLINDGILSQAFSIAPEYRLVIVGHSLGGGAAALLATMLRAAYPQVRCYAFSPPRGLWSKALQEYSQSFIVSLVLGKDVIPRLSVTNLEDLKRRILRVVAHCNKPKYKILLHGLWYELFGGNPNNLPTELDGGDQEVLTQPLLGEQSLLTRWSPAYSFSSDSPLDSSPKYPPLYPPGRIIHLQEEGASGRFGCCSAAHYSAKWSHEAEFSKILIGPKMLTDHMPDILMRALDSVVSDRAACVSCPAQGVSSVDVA
# MT1-MMP act inh: blockers of MT1-MMP proenzyme processing, primary screen, HT1080 RFP-PRO-GFP cells, GFP/RFP fluorescence; Matrix metalloproteinase-14 (Homo sapiens), P50281; GFP/RFP ratio fluorescence, overnight; percent of plate control window, DMSO zero; GFP/RFP ratio change, % at 20 µM; actives 0.061% (n = 360,000); AID 651647, 2012;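 active = GFP/RFP ratio change of at least 30% with cell ATP level not reduced by more than half and red fluorescence within 50% of control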
#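 Compound: 20 µM single dose, 1% DMSO / System: HT1080 RFP-PRO-GFP cells / Controls: DMSO and RFP-L50D-GFP cell wells / Read-out basis: GFP/RFP fluorescence ratio / Schedule: overnight compound exposure at 37 °C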
# Vif inh: HIV Vif self-association inhibitors, primary screen, imaging, HEK293T, single point | inhibition, % at 7.49 µM | actives 0.35% (n = 340,000) | AID 602346, 2012 | HEK293T cells, Vif self-association by quenched fluorescence, 24 h; in the data active = inhibition above about 50%, passing the limit was not always enough
# NR2E3 ag conf: NR2E3 agonist confirmation in cells, cell-based, luminescence, CHO-S two-hybrid; AID 624378, 2012; actives 51% (n = 2,300); shares compounds with NR2E3 ag-2; CHO-S mammalian two-hybrid NR2E3-NCOR, luciferase luminescence; inhibition, % at 3.98 µM;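 active = average inhibition above a cutoff equal to the mean inhibition of all tested compounds plus one SD, cut at about 70% in these data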;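 note: 0% = DMSO in NR2E3 cells and 100% = DMSO in cells lacking NR2E3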
# VP16 counter: GAL4-VP16 reporter modulators, confirmation, counter-screen for NR2E3 agonist project, cell-based, luminescence, CHO-S, high throughput. actives 29% (n = 2,300). CHO-S GAL4-VP16 luciferase reporter. inhibition, % at 3.98 µM. AID 624379, 2012. shares compounds with NR2E3 ag-2;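 active = mean inhibition above a cutoff equal to the average over all tested compounds plus one standard deviation, cut at about 70% in these data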;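 note: luciferase from a UAS reporter driven by GAL4-VP16 transactivation; 0% = DMSO with VP16-transfected cells and 100% = DMSO with cells lacking VP16; higher means less reporter light so more repression of VP16 activity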
# Numbers without * were called inactive; i = inactive; / = no result given.
SMILES,core dimer inh,NR2E3 ag-1,NR2E3 ag-2,DAGLB inhibitor,MT1-MMP act inh,Vif inh,NR2E3 ag conf,VP16 counter
Cc1ccc(NS(=O)(=O)c2ccc(-n3cccn3)cc2)cc1C,4,4,57,-2,7,-1,59,52
O=c1[nH]nnc2c1ncn2C1OC(CO)C(O)C1O (stereo unspecified),/,/,68,/,-5,/,59,50
CC(=O)c1cccc(-c2ccnc3c2CC(C(=O)NCC2CCOCC2)O3)c1 (stereo unspecified),/,/,-36,/,6,8,/,/
Cc1ccc(C(=O)OC(C)CN2C(C)CCCC2C)cc1 (stereo unspecified),-11,-1,-7,-2,-1,-5,/,/
c1ccc(C(Cc2nc(-c3ccncc3)no2)c2ccccc2)cc1,5,-2,64,-5,-4,-18,75*,56
O=C(CSc1ccc(Cl)cc1)N1CCN(c2ccc([N+](=O)[O-])cc2Cl)CC1,22,1,15,-7,-6,-16,/,/
C#CCN1CCc2onc(-c3ccc(Br)cc3)c2C1=O,/,/,/,/,2,/,/,/
CCOc1ccc2c(C)c(C)c(=O)oc2c1OCC,-3,3,-31,1,5,4,/,/
O=C(Nc1cc(C(F)(F)F)ccc1N1CCOCC1)c1ccco1,-4,0,103*,0,-7,3,-1,2
COc1ccc2c(c1)oc(=O)c1cc(OC)ccc12,21,13,-85,-5,-2,-4,/,/
BrC(=C\c1ccccc1)/C=N/Nc1ccc2nncn2n1,1,0,-7,0,7,10,/,/
O=C(COC(=O)C1CCC1)NCCc1ccc(Cl)cc1Cl,-7,-2,-30,-1,4,6,/,/
O=C(CSc1nc(C2CC2)nc2ccccc12)N1CCc2ccccc21,/,/,-28,-1,-5,-2,/,/
NC(=S)NN=C1c2ccccc2-c2ccccc21,-11,4,72*,-1,4,-13,-4,-11
C=CCOc1ccc(C2/C(=C(\O)c3ccc4c(c3)OCCO4)C(=O)C(=O)N2CCCN2CCOCC2)cc1 (stereo unspecified),16,3,-21,-2,-3,4,/,/
CCCCCOc1ccc(Br)cc1CSC(=N)N,/,/,61,1,-28,/,90*,59
S=C(NC1CCCCC1)N1CCc2ccccc2C1,-7,0,-36,-2,12,-11,/,/
CC(C)Nc1ncnc2c1ncn2[C@H]1CN(Cc2ccc(-c3ccccc3)cc2)C[C@@H](CO)O1,/,/,73*,/,-2,-15,70,52
CCN1/C(=C/c2ccc3cc(C)ccc3[n+]2CC)Sc2cc(C)c(C)cc21,/,/,90*,-1,-25,/,99*,87*
O=C1CCC/C(=N\NC(=O)c2ccc(COc3ccccc3-c3ccccc3)cc2)C1,9,4,-40,0,-5,10,/,/
COc1cc(/C=N/n2c(-c3ccccc3)n[nH]c2=S)ccc1O,-3,-2,-9,-3,0,-2,/,/
COc1cccc(CN2CCC2(C)C(=O)Nc2cccc(Oc3ccccc3)c2)c1F (stereo unspecified),/,/,6,/,-7,-3,/,/
Cc1ccccc1-c1cnc(C(O)c2ccc(C(C)(C)C)cc2)[nH]1 (stereo unspecified),/,/,6,/,1,16,/,/
O=C(Nc1ccccc1)c1nc[nH]c1C(=O)Nc1ccccc1F,/,/,14,-6,3,/,/,/
CCc1noc(C)c1C(=O)NNC(=O)c1ccc(Br)cc1,-6,-1,1,-2,5,10,/,/
SMILES,core dimer inh,NR2E3 ag-1,NR2E3 ag-2,DAGLB inhibitor,MT1-MMP act inh,Vif inh,NR2E3 ag conf,VP16 counter
CC(C)(C)c1ccc(-c2noc(CCC(=O)NCc3ccco3)n2)cc1,3,4,77*,-3,1,-5,74*,79*
CC(C)(C)c1ccc(C(=O)N2CCC2(C)C(=O)Nc2cccc(C#N)c2)cc1 (stereo unspecified),/,/,52,/,-4,1,4,33
CC1(c2nnnn2-c2ccc3c(c2)OCCO3)CCC(=O)N1CCCn1ccnc1 (stereo unspecified),/,/,-12,/,3,/,/,/
S=C(NN=C(c1ccccc1)c1ccccn1)N(Cc1ccccn1)Cc1ccccn1,/,/,92*,21,-4,-12,100*,79*
Cc1ccc(NC(=O)c2ccccc2NS(=O)(=O)c2ccc(Cl)s2)cc1S(=O)(=O)N1CCOCC1,22,2,90*,11,-17,-23,99*,78*
CCOC(=O)c1c(NC(=O)CSc2nnc(-c3ccccc3)o2)sc(C(C)=O)c1C,11,1,-5,0,-6,4,/,/
CCN1/C(=C/C=C/c2sc3ccccc3[n+]2CC)Sc2ccccc21,-189,1,20,12,48,-36,/,/
C[C@H](CO)N1C[C@H](C)[C@@H](CN(C)C(=O)Nc2ccc3c(c2)OCCO3)OCc2cnnn2CCCC1=O,/,/,63,-1,1,-1,8,-22
COCc1ccc(C(=O)NC2CCCc3c2cnn3-c2cc(C)cc(C)c2)s1 (stereo unspecified),/,/,60,1,-3,-10,49,55
C[C@@H]1CN([C@H](C)CO)C(=O)CCCn2nncc2CO[C@H]1CN(C)C(=O)Nc1ccc2c(c1)OCO2,/,/,-35,1,4,4,/,/
c1csc(CCNc2ncnc3sc4c(c23)CCC4)c1,4,0,93*,-1,1,-6,98*,87*
O=C(Nc1ccc(F)cc1)C(c1cc2ccccc2o1)N1CCN(C(=O)c2ccco2)CC1 (stereo unspecified),/,/,/,/,9,/,/,/

# Screening results deposited in PubChem by several laboratories.
